Experimental data reported in ChEMBL document CHEMBL1125930, “3-O-alkylascorbic acids as free-radical quenchers: synthesis and inhibitory effect on lipid peroxidation” (J Med Chem, 1991).

Legend:
Rattus norvegicus [1] = species: Rattus norvegicus; assay: The compound was tested for the inhibition of lipid peroxidation in rat liver microsomes induced by [Fe2+] at a concentration of 10E-5 M.; assay type: functional
Method in brief: (§1)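 Liver microsomes from 24 h-fasted Wistar rats (8000g then 105000g pellet, in 0.15 M KCl, protein by Lowry). 1 mL mix: 83.5 mM KCl, 37.2 mM Tris-HCl pH 7.4, 10 μM FeSO4, 2 mg microsomal protein, compound in 0.01 mL DMF. 37 °C for 20 min. TBA-reactive material read at 532 nm after n-BuOH/pyridine extraction. Reported against vehicle control.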

Rattus norvegicus [2] = species: Rattus norvegicus; assay: The compound was tested for the inhibition of lipid peroxidation in rat liver microsomes induced by [Fe3+] at a concentration of 10E-5 M.; assay type: functional
Method in brief: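 Fasted Wistar rat liver microsomes, 2.0 mg protein in 1 mL of 83.5 mM KCl/37.2 mM Tris-HCl pH 7.4. Peroxidation started with 1 mM ADP, 10 μM FeCl3 and 0.02 mM NADPH. Compound added in 0.01 mL DMF. 37 °C for 20 min, stopped on ice. Malondialdehyde measured as TBA-reactive material: 95 °C for 20 min, butanol/pyridine extract, A532. Compared with vehicle control.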

[3] = Partition ratio obtained from HPLC analysis.; assay type: ADME
Rattus norvegicus [4] = species: Rattus norvegicus; assay: The compound was tested for the stimulation of lipid peroxidation in rat liver microsomes induced by [Fe2+] at a concentration of 10E-5 M.; assay type: functional; method in brief: as §1

Row | SMILES | inhibition (Rattus norvegicus [1]) | inhibition (Rattus norvegicus [2]) | k' [3] | Stimulation (Rattus norvegicus [4])
1 | CCCCCCCCCCCCOC1=C(O)C(=O)OC1C(O)CO (centres undefined) | 34% | 88% | 2.49 | 
2 | CCCCCCCCCCCCOC1=C(O)OC(C(O)CO)C1=O (centres undefined) |  | 83% | 0.63 | 
3 | CCCCCCCCCCC(=O)COC1=C(O)C(=O)OC1C(O)CO (centres undefined) | 44% | 88% | 1.14 | 
4 | CCCCCCCCCCCCCCCCCCOC1=C(O)[C@@H](C(O)CO)OC1=O (some centres undefined) | 29% | 88% | 1.13 | 
5 | CCCCCCCCCCOC1=C(OCCCCCCCCCC)C(C(O)CO)OC1=O (centres undefined) |  | 2% |  | 
6 | CCCCCCCCCCCCCCOC1=C(O)C(=O)OC1C(O)CO (centres undefined) | 30% | 81% | 4.78 | 
7 | CCCCCCCCCCCCCCCCC(=O)COC1=C(O)OC(C(O)CO)C1=O (centres undefined) |  | 55% | 0.45 | 
8 | CCCCCCCCC(=O)COC1=C(O)C(=O)OC1C(O)CO (centres undefined) | 33% | 64% | 0.55 | 
9 | CCCCCCCCCCCCCCCCCCOC1=C(O)C(=O)OC1C(O)CO (centres undefined) | 7% | 45% | 17.34 | 
10 | O=C1OC(C(O)CO)C(OCc2cccnc2)=C1O (centres undefined) |  | 2% | < 0.1 | 
11 | CCCCCCCCCCOC1=C(O)C(=O)OC1C(O)CO (centres undefined) | 44% | 91% | 1.27 | 
12 | CCCCCCCCCCCCCCCCC(=O)COC1=C(O)C(=O)OC1C(O)CO (centres undefined) | 28% | 43% | 8.26 | 
13 | CCCCCCCCCCOC(=O)COC1=C(O)C(=O)OC1C(O)CO (centres undefined) | 31% |  |  | 
14 | CCCCCCCCOC1=C(O)C(=O)OC1C(O)CO (centres undefined) | 9% | 40% | 0.62 | 
15 | CCCCCCCCOC1=C(O)OC(C(O)CO)C1=O (centres undefined) |  | 20% | < 0.2 | 
16 | CCCCCCCCCCCCCCCCOC1=C(O)C(=O)OC1C(O)CO (centres undefined) | 21% | 74% | 9.09 | 
17 | CC(=O)COC1=C(O)C(C2COC(C)(C)O2)OC1=O (centres undefined) |  | 2% | < 0.1 | 
18 | O=C1O[C@H]([C@@H](O)CO)C(O)=C1O [ASCORBIC ACID] |  |  | < 0.1 | 72%
19 | CCCCCCC(=O)COC1=C(O)C(=O)OC1C(O)CO (centres undefined) | 20% | 27% | 0.24 | 
20 | CCCCCCCCCCCCCCC(=O)COC1=C(O)C(=O)OC1C(O)CO (centres undefined) | 33% | 65% | 4.33 | 
21 | CCCCCCCCCCCCC(=O)COC1=C(O)C(=O)OC1C(O)CO (centres undefined) | 30% | 81% | 2.25 | 
22 | CCCCOC(=O)COC1=C(O)OC(C(O)CO)C1=O (centres undefined) |  | 10% |  | 
